# Screening data (PubChem BioAssay)
# T cell modulator = modulators of CD8 T cell-vesicle binding, primary screen, mouse 2C CD8+ T cells, flow cytometry | 2C CD8+ T cell-vesicle binding; active compounds read low | AID 2052, 2009 | actives 0.068% (n = 330,000) | response (vesicle binding), % at 7 µM;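 active = response, share of CD8 T cells binding vesicles, and their 90th percentile fluorescence all below set limits, cut at about 80% in these data, passing the limit was not always enough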;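 also: values below 100% mean blocked vesicle binding to the CD8+ T cells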
#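 Material: murine 2C transgenic CD8+ T lymphocytes / Also added: QL9-peptide-loaded Drosophila micro-vesicles bearing Ld, ICAM-1 and B7-1 / Schedule: binding step 1.5 h, 37 °C, antibody labelling 20 min, ice / Signal: flow cytometry, PE anti-B7-1 (FL2) versus Alexa647 anti-CD8 (FL8), PFA-fixed / Evaluation: percent CD8+ FL2 mean versus row control / Benchmarks: naked versus QL9-loaded vesicles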
# MEKK2 mut-MEK5 = MEK5 binding signal on mutant MEKK2 PB1, primary screen, biochemical, multiplex bead flow cytometry, Alexa488-MEK5; Alexa488-MEK5 binding to MEKK2 mutant; actives 0.35% (n = 290,000); AID 1530, 2009; percent response, % at 10 µM; in the data active = percent response above about 24%, passing the limit was not always enough
# UCH37 inh = inhibitors of human UCH37 deubiquitinase, primary screen, biochemical, Ub-AMC cleavage, fluorescence; AID 588478, 2011; Ubiquitin carboxyl-terminal hydrolase isozyme L5 (Homo sapiens), Q9Y5K5; actives 0.33% (n = 330,000); inhibition, % (no concentration beside the values); purified proteasome/UCH37;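 active = mean inhibition over replicate wells above about 20%, limit read from the data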;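 also: 0% = compound-free wells with enzyme and 100% = wells lacking proteasome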
#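 Test system – human UCH37 enzyme supplied as purified proteasome complex · Incubation – 30 min preincubation with enzyme, 25 min cleavage at room temperature · Detection – AMC fluorescence from Ub-AMC cleavage, excitation 355 nm, emission 460 nm · Benchmarks – no-proteasome wells (full inhibition) and compound-free wells (no inhibition)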
# MEKK3 PB1 HTS = modulators of MEKK3-MEK5 PB1 binding, primary screen, biochemical, wildtype MEKK3, multiplex bead flow cytometry, Alexa488-MEK5 | Mitogen-activated protein kinase kinase kinase 3 (Homo sapiens), Q99759 | bead-based flow cytometry, Alexa488-MEK5 binding to MEKK3; actives lie on both sides; 0 = blocked by unlabeled MEK5, 100 = vehicle | binding response (% of control), % at 10 µM | actives 1.4% (n = 290,000);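 active = binding response more than 3 SD above or below the average of its plate-row segment, actives on both sides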;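 also: Alexa488 bead fluorescence after subtracting the streptavidin-only scavenger bead signal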
# Target sequence (Q99759 whole entry, looked up): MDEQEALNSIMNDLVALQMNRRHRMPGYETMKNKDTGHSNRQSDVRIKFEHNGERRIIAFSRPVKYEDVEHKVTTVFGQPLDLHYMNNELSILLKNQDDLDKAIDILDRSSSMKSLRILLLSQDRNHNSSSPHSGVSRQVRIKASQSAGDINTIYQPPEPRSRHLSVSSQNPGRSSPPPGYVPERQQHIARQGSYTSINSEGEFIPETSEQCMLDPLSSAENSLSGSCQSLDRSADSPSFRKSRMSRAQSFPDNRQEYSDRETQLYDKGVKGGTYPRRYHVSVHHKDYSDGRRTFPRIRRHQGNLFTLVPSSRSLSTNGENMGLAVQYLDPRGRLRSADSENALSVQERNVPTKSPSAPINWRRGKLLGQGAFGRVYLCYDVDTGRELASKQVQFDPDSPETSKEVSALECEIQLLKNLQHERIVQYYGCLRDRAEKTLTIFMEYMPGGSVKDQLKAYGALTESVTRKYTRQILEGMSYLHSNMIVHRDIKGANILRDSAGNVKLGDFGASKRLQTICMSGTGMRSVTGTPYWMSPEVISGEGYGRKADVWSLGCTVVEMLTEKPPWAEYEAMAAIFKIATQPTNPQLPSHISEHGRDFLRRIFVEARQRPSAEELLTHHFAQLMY
# Rce1 inhib = yeast Rce1p protease inhibitors, primary screen, biochemical, fluorescence, cell-free homogeneous | CAAX prenyl protease 2 (Saccharomyces cerevisiae (strain ATCC 204508 / S288c)), Q03530 | yeast membranes, quenched prenylated peptide cleavage fluorescence | calls only | actives 0.27% (n = 290,000) | AID 2563, 2010;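 active = fall in fluorescence gain of 50% or more versus controls, with final raw signal at or below 3038400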;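 also: plate controls were neutral control wells for no effect and wells lacking membranes for full effect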
# MEKK2wt PB1 HTS = modulators of MEK5 binding to wildtype MEKK2, primary screen, biochemical, multiplex bead flow cytometry, Alexa488-MEK5; Mitogen-activated protein kinase kinase kinase 2 (Homo sapiens), Q9Y2U5; Alexa488-MEK5 binding to MEKK2 WT; actives lie on both sides; binding response (% of control), % at 10 µM; actives 1.1% (n = 290,000); AID 1531, 2009; in the data active = binding response below about 67% or above about 130%
# MEKK2wt confirm = modulators of MEK5 binding to wildtype MEKK2, confirmation, biochemical, single concentration, multiplex bead flow cytometry; shares compounds with MEKK3 PB1 HTS; Alexa488-MEK5 binding to MEKK2 WT; actives lie on both sides; binding response (% of control), % at 10 µM; actives 2.4% (n = 5,900); in the data active = binding response below about 16% or above about 210%; inactive = in between
# MEKK2mut confirm = mutant MEKK2 PB1-MEK5 binding signal retest – biochemical, single concentration, multiplex bead flow cytometry, confirmation | shares compounds with MEKK3 PB1 HTS | Alexa488-MEK5 binding to MEKK2 mutant | percent response, % at 10 µM | actives 2% (n = 5,900); in the data active = percent response mostly above about 71%, no sharp cut-off; inactive = mostly below about 38%;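 also: higher means compound restores mutant binding toward wildtype level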
# MEKK3 confirm = MEKK3 wild-type PB1 binding to MEK5, inhibitors, confirmation, biochemical, bead multiplex flow cytometry, single concentration, wildtype; shares compounds with MEKK3 PB1 HTS; Alexa488-MEK5 binding to MEKK3; active compounds read low; binding response (% of control), % at 10 µM; actives 1.8% (n = 5,900); AID 1894, 2009;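 active = binding response below 72% of control, or above a set upper limit, though filed actives all read lower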;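 also: 100% = DMSO only wells and 0% = binding blocked by excess unlabeled MEK5; lower values mean stronger disruption of MEK5 binding to MEKK3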
# * = called active by the depositor; i = inactive; ? = inconclusive; nt = not tested or not shown; [ ] = remark or other dose. Only some compounds are listed: those with a hit (about 2.5% of all), similar ones and a draw of the others.
SMILES,T cell modulator,MEKK2 mut-MEK5,UCH37 inh,MEKK3 PB1 HTS,Rce1 inhib,MEKK2wt PB1 HTS,MEKK2wt confirm,MEKK2mut confirm,MEKK3 confirm
Cc1nn(-c2ccccc2)c(N2CCCC2)c1C=NNC(=S)Nc1ccc(F)cc1,nt,nt,0,nt,nt,nt,nt,nt,nt
CCOC(=O)/C(C#N)=C\c1c(OCC)n(CC)c2ccccc12,270,1,-12,134*,i,109,104,1,106
COc1ccc(NC(=O)C(=O)NN=Cc2cccnc2)cc1,nt,nt,-1,nt,nt,nt,nt,nt,nt
COc1ccc(CNC(=O)C2CCCN(S(=O)(=O)c3ccc4c(c3)C(C)(C)C(=O)N4C)C2)cc1 (stereo not given),471,-22,7,2.0*[inhibitor],i,0.0*[inhibitor],101,5,97
CC1(OC(=O)C2CCCC2)C(=O)C=C2C=C(c3ccsc3)N(CC3CC3)C=C2C1=O (stereo not given),196,4,3,106,i,85,nt,nt,nt
Cc1ccc(C2CC(c3cccs3)=NN2S(=O)(=O)c2ccc(C)cc2)cc1 (stereo not given),112,9,0,102,i,61*[inhibitor],94,-1,101
CC1CCCCN1CCNC(=O)c1cc2c(-c3ccccc3F)nn(C)c2s1 (stereo not given),0,24*,-48,112,i,128,118,33,105
COc1ccc(C(C)=NNc2cccc(C(=O)O)c2)cc1OC,nt,nt,3,nt,nt,nt,nt,nt,nt
Cc1ccccc1N(C(=O)c1csnn1)C(C(=O)NC(C)(C)C)c1ccncc1 (stereo not given),263,-4,nt,80,i,89,nt,nt,nt
CC(=Nn1c(C)nc2ccccc2c1=O)c1ccc(N)cc1,nt,nt,3,nt,nt,nt,nt,nt,nt
COc1ccccc1/C=C/C(=O)NCC(=O)NN=C(CCC(=O)O)c1ccccc1,nt,nt,-24,nt,nt,nt,nt,nt,nt
Cc1ccc2c(c1)c1c(n2CC(O)CNC2CCCCC2)CCCC1 (stereo not given),168,21,2,108,i,154*,133,17,99
O=C(C[n+]1cc(-c2ccc(Cl)c(Cl)c2)n2c1CCC2)N1c2ccccc2Sc2ccccc21,i,55*,16,97,i,221*,146,18,86
CC(C)(C)C(=O)OCc1nc(-c2ccc(F)cc2)cs1,325,-24,4,54,i,44*[inhibitor],94,-11,95
NC(=NOC(=O)c1ccc(Cl)c([N+](=O)[O-])c1)c1ccccc1,nt,nt,3,nt,nt,nt,nt,nt,nt
CC(C)(C)N=C1SCC(C)(C=NO)S1 (stereo not given),nt,nt,3,nt,nt,nt,nt,nt,nt
NS(=O)(=O)c1ccc(Nc2ccc3nonc3c2[N+](=O)[O-])cc1,137,2,3,133*,i,110,98,-4,100
CC(=O)Nc1cc(NC(C)=O)ncn1,376,9,nt,48*[inhibitor],i,57,99,-6,100
CNC(=S)NN=Cc1c(C)nn(-c2ccccc2)c1Cl,nt,nt,2,nt,nt,nt,nt,nt,nt
CSc1ccccc1NC(=O)CSc1n[nH]c(C)c1[N+](=O)[O-],262,2,3,101,?,97,nt,nt,nt
CCO[C@H]1OC(C(=O)NCc2nc3ccccc3[nH]2)=C[C@@H](c2ccccc2)[C@@H]1CCCO,434,2,1,73,i,72,nt,nt,nt
CCOCC(O)CSCc1ccc(Cl)cc1 (stereo not given),364,-6,3,97,i,96,nt,nt,nt
Cc1ccc(OCC(=O)N/N=C/c2cn(Cc3ccccc3)c3ccccc23)cc1,368,0,nt,143*,i,102,94,-9,105
COc1ccc(N2C(=O)/C(=C/c3cccnc3)NC2=S)cc1,283,2,nt,138*,i,112,87,-2,99
CCCC(=O)C1=C(O)C(C(=O)OC)C(C)(C)CC1=NCCc1ccc(OC)c(OC)c1 (stereo not given),509,-7,-2,72*[inhibitor],i,83,106,5,105
SMILES,T cell modulator,MEKK2 mut-MEK5,UCH37 inh,MEKK3 PB1 HTS,Rce1 inhib,MEKK2wt PB1 HTS,MEKK2wt confirm,MEKK2mut confirm,MEKK3 confirm
CC1CCN(S(=O)(=O)c2ccc(NC(=O)Cc3ccccc3)cc2)CC1,585,-40,6,0.0*[inhibitor],i,-5.0*[inhibitor],100,-4,99
COc1ccccc1C=NNC(=O)c1ccc(NC(=O)c2cccc([N+](=O)[O-])c2)cc1,nt,nt,4,nt,nt,nt,nt,nt,nt
CCN(CC)c1ccc(C=Nc2cccnc2Cl)c(O)c1,189,-5,14,92,i,66*[inhibitor],97,2,102
COc1ccc(C=NNC(=O)c2c(-c3ccccc3)noc2C)cc1,nt,nt,2,nt,nt,nt,nt,nt,nt
CSCC[C@H](NC(=O)C1CCCC1)c1nc2ccccc2[nH]1,147,-16,5,69*[inhibitor],i,68,108,5,104
Cc1cccc(C=Nn2c(-c3ccccc3)n[nH]c2=S)c1O,nt,nt,1,nt,nt,nt,nt,nt,nt
COc1ccc(C(=O)C[n+]2ccccc2C)cc1,290,1,4,143*,i,108,104,7,105
CC(=O)Nc1ccccc1C(=O)C(=O)Nc1cccc(C(=O)NCc2ccc(C)cc2)c1,215,1,2,134*,i,108,96,-2,100
N#CCCN1CCN(C(=O)c2c(N)no[n+]2[O-])CC1,128,0,3,128*,i,112,99,-5,102
CC(=O)N(C)/C=C1\Sc2ccccc2C1=O,322,nt,2,nt,i,nt,nt,nt,nt
